Source: PMC7826400 (Proceedings of the National Academy of Sciences of the …, 2021)
Read-outs that look alike come from different tables or passages of the source. Blank lines part the entries; values can stand above or below the compound they belong to.

How the values were obtained:
MdIPMS1 [1] = molecular target: T1, MdIPMS1 (Malus domestica, UniProt A0A498I0D3); test: DTNB endpoint assay, feedback inhibition; type: biochemical; conditions: 10 mM α-ketoisovalerate; threonine range 0 to 10 mM
T1 sequence (A0A498I0D3 59-236): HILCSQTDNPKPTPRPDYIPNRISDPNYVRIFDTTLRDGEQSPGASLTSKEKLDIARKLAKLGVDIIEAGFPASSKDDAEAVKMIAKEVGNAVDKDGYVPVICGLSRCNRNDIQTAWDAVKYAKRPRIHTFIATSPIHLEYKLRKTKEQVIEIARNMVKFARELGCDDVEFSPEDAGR
T1 sequence (A0A498I0D3 250-642): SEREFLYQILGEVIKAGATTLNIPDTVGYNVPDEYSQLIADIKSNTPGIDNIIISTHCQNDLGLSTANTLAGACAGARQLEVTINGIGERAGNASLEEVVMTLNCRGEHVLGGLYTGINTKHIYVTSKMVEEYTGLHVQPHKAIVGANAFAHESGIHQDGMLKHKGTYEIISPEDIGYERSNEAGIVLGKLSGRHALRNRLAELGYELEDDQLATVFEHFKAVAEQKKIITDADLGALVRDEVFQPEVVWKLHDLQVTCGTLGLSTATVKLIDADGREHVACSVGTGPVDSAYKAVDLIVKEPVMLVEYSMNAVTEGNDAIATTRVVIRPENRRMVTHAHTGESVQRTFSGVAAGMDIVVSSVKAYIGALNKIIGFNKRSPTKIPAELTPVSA

MdIPMS2 [2] = molecular target: T2, MdIPMS2 (Malus domestica, UniProt A0A498KQL4); test: DTNB endpoint assay, feedback inhibition; type: biochemical; conditions: 10 mM α-ketoisovalerate; threonine range 0 to 10 mM
T2 sequence (A0A498KQL4 64-634): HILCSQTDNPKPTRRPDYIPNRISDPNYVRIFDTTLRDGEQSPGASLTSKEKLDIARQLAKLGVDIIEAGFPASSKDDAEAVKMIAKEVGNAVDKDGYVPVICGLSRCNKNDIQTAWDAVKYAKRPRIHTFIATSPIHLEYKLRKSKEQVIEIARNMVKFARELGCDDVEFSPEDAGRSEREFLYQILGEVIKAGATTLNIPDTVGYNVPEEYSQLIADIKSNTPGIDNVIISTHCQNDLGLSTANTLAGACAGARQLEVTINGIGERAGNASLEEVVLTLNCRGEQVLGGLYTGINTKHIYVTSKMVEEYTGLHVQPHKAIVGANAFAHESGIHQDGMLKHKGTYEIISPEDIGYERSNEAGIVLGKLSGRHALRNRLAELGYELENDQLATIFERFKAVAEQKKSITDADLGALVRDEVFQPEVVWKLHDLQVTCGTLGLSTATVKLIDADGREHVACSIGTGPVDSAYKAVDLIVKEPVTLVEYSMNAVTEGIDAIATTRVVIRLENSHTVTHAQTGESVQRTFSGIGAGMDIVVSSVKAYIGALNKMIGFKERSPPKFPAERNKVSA

MdIPMS2 [3] = molecular target: T2, MdIPMS2; test: DTNB endpoint assay, feedback inhibition; type: biochemical; conditions: read-out: % inhibition at 0.05 mM
MdIPMS1 [4] = molecular target: T1, MdIPMS1; test: DTNB endpoint assay, feedback inhibition; type: biochemical; conditions: read-out: % inhibition at 0.05 mM
MdCMS_1 = test: DTNB endpoint assay, Lineweaver-Burk; type: biochemical, Malus domestica; conditions: read-out: Km ± SE
Summary of the method: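 Recombinant apple enzyme expressed in E. coli BL21 (ORF with or without putative chloroplast transit peptide) and purified. Activity measured by DTNB (Ellman's reagent) endpoint assay. Acetyl-CoA was varied with pyruvate held saturating at 10 mM. Absorbance was corrected against an identical mixture lacking α-ketoacid. Km was obtained by regression of Lineweaver–Burk plots, with two to three replications per regression.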

inhibition at 50 µM (MdIPMS2 [3]): 70% | inhibition at 50 µM (MdIPMS1 [4]): 40%
SMILES: CC(C)C[C@H](N)C(=O)O [leucine]

Km (MdCMS_1; co-substrate acetyl-CoA): 3560 µM
SMILES: CCC(=O)C(=O)O [α-Ketobutyrate]

More lines, now with the values behind:

SMILES: C[C@@H](O)[C@H](N)C(=O)O [threonine]
% inhibition (MdIPMS1 [1]): both MdIPMS proteins were inhibited by elevated levels of threonine | % inhibition (MdIPMS2 [2]): both MdIPMS proteins were inhibited by elevated levels of threonine

SMILES: CC(=O)C(=O)O [Pyruvate]
Km (MdCMS_1; co-substrate acetyl-CoA): 2450 µM

SMILES: CC(=O)SCCNC(=O)CCNC(=O)[C@H](O)C(C)(C)COP(=O)(O)OP(=O)(O)OC[C@H]1O[C@@H](n2cnc3c(N)ncnc32)[C@H](O)[C@@H]1OP(=O)(O)O [Acetyl-CoA]
Km (MdCMS_1; saturating (10 mM) pyruvate): 6.6 ± 0.9 µM
